This passage reports EC50 and Activity results from ChEMBL document CHEMBL1212912, “Phenylsulfonylfuroxans as modulators of multidrug-resistance-associated protein-1 and P-glycoprotein” (J Med Chem, 2010).

In data set [1] the target is ATP-dependent translocase ABCB1 (Homo sapiens, UniProt P08183). Put plainly: Inhibition of MDR1 expressed in MDCK cells assessed as calcein AM accumulation by fluorescence assay. Format: cell-based. Put shortly:
(§1)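 MDCK cells overexpressing MRP1 or MDR1 (P-gp) were seeded at 50,000/well and grown to confluence overnight. Compound in medium was added for 30 min at 37°C, then calcein-AM (2.5 µM final, in PBS) for 30 min. Cells were washed 3× with ice-cold PBS and fluorescence read at ex 485/em 535 nm. The increase over untreated basal level was fitted against log[dose] to give EC50.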

Data set [2] deals with Multidrug resistance-associated protein 1 (Homo sapiens, UniProt P33527). Put plainly: […] MRP1 expressed in MDCK cells assessed as calcein AM accumulation by fluorescence assay. Format: cell-based. In short, it runs like this: as §1
Sequence of Multidrug resistance-associated protein 1 (P33527 whole entry): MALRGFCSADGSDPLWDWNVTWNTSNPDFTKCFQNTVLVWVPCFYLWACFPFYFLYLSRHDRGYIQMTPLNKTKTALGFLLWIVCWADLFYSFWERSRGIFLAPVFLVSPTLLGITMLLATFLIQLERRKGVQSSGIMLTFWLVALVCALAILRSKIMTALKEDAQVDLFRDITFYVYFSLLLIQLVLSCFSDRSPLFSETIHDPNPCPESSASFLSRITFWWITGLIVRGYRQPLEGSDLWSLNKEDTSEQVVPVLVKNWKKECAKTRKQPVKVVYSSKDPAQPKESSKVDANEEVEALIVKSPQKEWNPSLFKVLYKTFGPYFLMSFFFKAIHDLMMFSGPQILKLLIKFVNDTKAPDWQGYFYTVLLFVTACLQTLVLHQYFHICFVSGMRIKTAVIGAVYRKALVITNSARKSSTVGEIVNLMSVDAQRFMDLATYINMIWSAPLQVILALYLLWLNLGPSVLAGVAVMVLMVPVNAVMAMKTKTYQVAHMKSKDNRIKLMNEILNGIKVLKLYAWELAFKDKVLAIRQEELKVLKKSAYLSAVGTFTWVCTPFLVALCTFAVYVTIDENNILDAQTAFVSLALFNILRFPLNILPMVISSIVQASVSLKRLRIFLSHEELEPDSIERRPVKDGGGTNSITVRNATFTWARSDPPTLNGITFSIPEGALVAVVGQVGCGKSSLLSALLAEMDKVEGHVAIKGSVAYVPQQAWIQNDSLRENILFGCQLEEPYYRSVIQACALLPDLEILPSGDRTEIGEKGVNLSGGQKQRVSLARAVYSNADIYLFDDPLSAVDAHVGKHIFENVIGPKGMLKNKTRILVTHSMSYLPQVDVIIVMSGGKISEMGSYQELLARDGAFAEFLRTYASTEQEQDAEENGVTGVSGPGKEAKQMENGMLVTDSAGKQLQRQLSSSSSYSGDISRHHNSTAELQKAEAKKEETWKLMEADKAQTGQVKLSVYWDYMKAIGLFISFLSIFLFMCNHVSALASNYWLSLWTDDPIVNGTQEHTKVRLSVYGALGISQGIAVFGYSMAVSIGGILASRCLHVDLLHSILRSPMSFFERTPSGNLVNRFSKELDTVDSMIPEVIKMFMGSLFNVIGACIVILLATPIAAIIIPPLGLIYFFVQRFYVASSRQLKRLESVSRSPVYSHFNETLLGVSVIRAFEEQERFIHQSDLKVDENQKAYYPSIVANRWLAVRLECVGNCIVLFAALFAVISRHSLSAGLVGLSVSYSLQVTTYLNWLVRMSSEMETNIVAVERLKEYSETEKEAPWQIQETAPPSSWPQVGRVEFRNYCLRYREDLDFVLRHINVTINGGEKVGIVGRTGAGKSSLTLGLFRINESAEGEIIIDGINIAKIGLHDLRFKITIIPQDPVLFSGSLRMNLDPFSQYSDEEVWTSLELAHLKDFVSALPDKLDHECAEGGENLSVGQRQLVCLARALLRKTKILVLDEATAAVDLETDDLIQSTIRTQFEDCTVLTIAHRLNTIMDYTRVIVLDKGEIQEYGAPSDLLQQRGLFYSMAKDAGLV
Data set [3] concerns MDCK. Kind of data set: Antiproliferative activity against MDCK cells at 10 uM by MTT assay. Format: cell-based, Canis lupus familiaris. As to conditions: dog. In short, it runs like this: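 MDCK-MDR1 cells grown in DMEM high glucose with 10% FBS and 2 mM glutamine at 37°C in 5% CO2. Seeded at 20000 cells/well, then treated next day with compound at 10 μM with solvent controls. MTT 0.5 mg/mL added after 24 or 48 h and incubated 3 h at 37°C. Formazan dissolved in DMSO; absorbance read at 570 and 630 nm.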
In general terms: Tetrazolium dyes change colour on reduction, which living cells bring about.

Data set [4] has as its system MDCK. Put plainly: Inhibition of Pgp-mediated doxorubicine accumulation in MDCK cells assessed as nitreated-Pgp level at 10 uM by immunoprecipitation. The format is cell-based. As to conditions: Canis lupus familiaris.

The source made the active and inactive calls. The calls are words filed in the database; no cut-off is given here.

Sequence of ATP-dependent translocase ABCB1 (P08183 whole entry): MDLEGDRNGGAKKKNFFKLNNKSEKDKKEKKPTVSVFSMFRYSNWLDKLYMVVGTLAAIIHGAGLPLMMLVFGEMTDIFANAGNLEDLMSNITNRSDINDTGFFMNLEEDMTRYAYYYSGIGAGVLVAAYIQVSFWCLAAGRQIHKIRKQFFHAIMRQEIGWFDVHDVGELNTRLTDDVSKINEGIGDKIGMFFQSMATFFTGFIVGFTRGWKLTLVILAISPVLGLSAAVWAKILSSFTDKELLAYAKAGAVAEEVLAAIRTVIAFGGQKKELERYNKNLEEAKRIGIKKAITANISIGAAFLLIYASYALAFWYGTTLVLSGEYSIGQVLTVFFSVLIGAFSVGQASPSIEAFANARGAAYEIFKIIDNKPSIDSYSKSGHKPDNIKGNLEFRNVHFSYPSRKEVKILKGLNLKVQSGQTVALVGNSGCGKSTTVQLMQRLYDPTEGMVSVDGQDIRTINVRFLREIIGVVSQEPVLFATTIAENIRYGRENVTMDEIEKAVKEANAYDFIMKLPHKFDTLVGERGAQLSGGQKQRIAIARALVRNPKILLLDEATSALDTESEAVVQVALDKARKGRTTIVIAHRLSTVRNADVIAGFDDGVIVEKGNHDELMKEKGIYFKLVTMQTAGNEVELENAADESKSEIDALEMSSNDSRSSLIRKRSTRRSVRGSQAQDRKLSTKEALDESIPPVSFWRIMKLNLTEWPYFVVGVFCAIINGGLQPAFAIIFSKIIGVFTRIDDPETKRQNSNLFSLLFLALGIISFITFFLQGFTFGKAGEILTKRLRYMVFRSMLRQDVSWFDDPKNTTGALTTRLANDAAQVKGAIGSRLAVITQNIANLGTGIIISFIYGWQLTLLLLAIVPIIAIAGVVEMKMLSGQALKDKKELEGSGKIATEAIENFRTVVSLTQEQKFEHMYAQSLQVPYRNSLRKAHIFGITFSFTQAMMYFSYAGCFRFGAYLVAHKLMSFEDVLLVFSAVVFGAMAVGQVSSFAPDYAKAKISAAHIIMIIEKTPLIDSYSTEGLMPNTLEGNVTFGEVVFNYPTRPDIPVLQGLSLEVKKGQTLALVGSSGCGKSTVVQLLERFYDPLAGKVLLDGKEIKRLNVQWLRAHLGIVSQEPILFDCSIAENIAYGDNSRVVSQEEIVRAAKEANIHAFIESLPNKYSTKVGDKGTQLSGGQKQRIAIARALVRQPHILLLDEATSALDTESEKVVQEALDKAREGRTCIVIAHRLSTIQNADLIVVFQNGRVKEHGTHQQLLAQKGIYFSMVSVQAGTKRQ

Take `Cc1c(-c2ccccc2)no[n+]1[O-]`: the EC50 in data set [1] was more than 100 µM.

With `NS(=O)(=O)c1no[n+]([O-])c1-c1ccccc1`, the EC50 in data set [1] is more than 100 µM.

Turning to `O=S(=O)(c1ccccc1)c1c(Oc2ccccc2)no[n+]1[O-]`, the EC50 in data set [1] was 20.5 µM; in data set [2], 13.6 µM.

`O=[N+]([O-])c1c(-c2ccccc2)n[o+]n1[O-]`: the EC50 in data set [1] is 53 µM; in data set [2], 45 µM.

Take `O=S(=O)(c1ccccc1)c1c(-c2ccccc2)no[n+]1[O-]`: the EC50 in data set [1] was 10 µM.

For `CC(C)Oc1no[n+]([O-])c1S(=O)(=O)c1ccccc1`, the EC50 was 2.15 µM in data set [1] and 63 µM in data set [2]. The compound also showed an Activity in data set [3] of 30%.

Turning to `CCCCCCCCOc1no[n+]([O-])c1S(=O)(=O)c1ccccc1`, in data set [1], the EC50 was 4.6 µM.

As for `N#Cc1c(S(=O)(=O)c2ccccc2)no[n+]1[O-]`, the results for the EC50 in data set [1] and in data set [2] were 55.4 µM and 72 µM, respectively.

`NC(=O)c1no[n+]([O-])c1-c1ccccc1`: in data set [1], the EC50 is more than 100 µM.

For the compound `N#Cc1no[n+]([O-])c1S(=O)(=O)c1ccccc1`, the figures for the EC50 in data set [1] and in data set [2] were 7.4 µM and 29.5 µM, respectively.

As for `Cc1no[n+]([O-])c1S(=O)(=O)c1ccccc1`, in data set [1], the EC50 is 28.3 µM.

`CCCCCCOc1nonc1S(=O)(=O)c1ccccc1`: the EC50 in data set [1] was 32.2 µM.

`O=S(=O)(c1ccccc1)c1no[n+]([O-])c1S(=O)(=O)c1ccccc1`: the half-maximal effective concentration (EC50) is 3 µM in data set [1] and 15.1 µM in data set [2].

For the compound `CCCCCCOc1no[n+]([O-])c1S(=O)(=O)c1ccccc1`, the result in data set [4] was Active. The values for the EC50 in data set [1] and in data set [2] were 3.35 µM and 12 µM, respectively.

On to `CC1(C)CCC(C)(C)c2cc(-c3cc(-c4ccc(C(=O)O)cc4)no3)ccc21`, for which the EC50 in data set [1] is 1.5 µM.

Turning to `NC(=O)c1c(S(=O)(=O)c2ccccc2)no[n+]1[O-]`, in data set [1], the EC50 is 52.6 µM.

Consider `CCC(C)Oc1no[n+]([O-])c1S(=O)(=O)c1ccccc1` (stereo not drawn), for which the EC50 in data set [1] was 2.23 µM; in data set [2], 46 µM. In data set [3], this compound gave an Activity of 45%.

Consider `CCCCCCCCCCOc1no[n+]([O-])c1S(=O)(=O)c1ccccc1`, for which the EC50 in data set [1] was 3.31 µM.

With `Cc1c(S(=O)(=O)c2ccccc2)no[n+]1[O-]`, the EC50 in data set [1] is more than 100 µM.

For `NS(=O)(=O)c1c(-c2ccccc2)no[n+]1[O-]`, the EC50 in data set [1] was more than 100 µM.

On to `CCCCOc1no[n+]([O-])c1S(=O)(=O)c1ccccc1`, for which the result in data set [4] was Active. For the same compound, the values for the EC50 in data set [1] and in data set [2] were 2.26 µM and 7.61 µM, respectively.

As to `Nc1no[n+]([O-])c1-c1ccccc1`, the EC50 in data set [1] is more than 100 µM.

Consider `NC(=O)c1c(-c2ccccc2)no[n+]1[O-]`, for which the concentration for a half-maximal effect (EC50) in data set [1] was more than 100 µM.

On to `Nc1c(-c2ccccc2)no[n+]1[O-]`, for which the EC50 in data set [1] was more than 100 µM.

Consider `NC(=O)c1no[n+]([O-])c1S(=O)(=O)c1ccccc1`, for which the EC50 was 50 µM in data set [1] and 85.8 µM in data set [2].

`Cc1no[n+]([O-])c1-c1ccccc1`: in data set [1], the EC50 was more than 100 µM.

For the compound `O=S(=O)(c1ccccc1)c1no[n+]([O-])c1-c1ccccc1`, the EC50 in data set [1] was 46 µM.

For `COc1c(-c2ccccc2)no[n+]1[O-]`, in data set [1], the EC50 was more than 100 µM.

For the compound `CCOc1no[n+]([O-])c1S(=O)(=O)c1ccccc1`, the EC50 in data set [1] is 12 µM; in data set [2], 49.1 µM.

Take `CCCCOc1nonc1S(=O)(=O)c1ccccc1`: the EC50 in data set [1] was 49.7 µM.

For the compound `N#Cc1no[n+]([O-])c1-c1ccccc1`, the EC50 in data set [1] is more than 100 µM.

For `[O-][n+]1onc(-c2ccccc2)c1-c1ccccc1`, in data set [1], the EC50 is more than 100 µM.

For the compound `COc1no[n+]([O-])c1-c1ccccc1`, the EC50 in data set [1] was more than 100 µM.

In general, EC50 refers to the concentration that produces a half-maximal response.
